Experiments:
Homo sapiens = organism: Homo sapiens; test: Selectivity ratio of Ki for human TSPO A147T mutant to Ki for human wild type TSPO
Translocator protein [1] = biological target: T1, Translocator protein (Homo sapiens, UniProt P30536); test: Displacement of [3H]PK11195 from human wild type TSPO expressed in HEK293T cell membranes after 90 mins by scintillation counting method
HEK-293T [2] = test: Cytotoxicity against HEK293T cells expressing human TSPO A147T mutant assessed as decrease in cell viability after 48 hrs by CellTiter blue assay; format: functional, cell-based
Method in brief: (§1)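 Stable TSPO WT or A147T 293T cells at 8.75 × 10³ cells/well on poly-L-lysine-coated plates, exposed next day to vehicle or compound (1–100 μM) for 48 h. CellTiter Blue (resazurin to resorufin) added for 4 h at 37 °C, fluorescence read at Ex560/Em590 nm.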

HEK-293T [3] = test: Antiproliferative activity against HEK293T cells expressing human TSPO A147T mutant after 48 hrs by BrdU incorporation assay; format: functional, cell-based
Method in brief: (§2)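 293T cells stably expressing human TSPO WT or A147T (lentiviral, puromycin-selected) seeded at 8.75 × 10³ cells/well on poly-L-lysine-coated plates, treated next day with vehicle or compound (1–100 μM) for 48 h. BrdU added for 4 h at 37 °C, incorporation detected by ELISA, absorbance read at 450 nm.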

HEK-293T [4] = test: Cytotoxicity against HEK293T cells expressing human wild type TSPO assessed as decrease in cell viability after 48 hrs by CellTiter blue assay; format: functional, cell-based; method in brief: as §1
HEK-293T [5] = test: Antiproliferative activity against HEK293T cells expressing human wild type TSPO after 48 hrs by BrdU incorporation assay; format: functional, cell-based; method in brief: as §2
[6] = Selectivity ratio of IC50 for HEK293T cells expressing human TSPO A147T mutant assessed as decrease in cell viability to IC50 for HEK293T cells expressing human wild type TSPO assessed as decrease in cell viability; format: functional
[7] = Selectivity ratio of IC50 for HEK293T cells expressing human TSPO A147T mutant assessed as decrease in cell proliferation to IC50 for HEK293T cells expressing human wild type TSPO assessed as decrease in cell proliferation; format: functional
Translocator protein [8] = biological target: T1, Translocator protein; test: Ratio of Ki for displacement of [3H]PK11195 from human brain TSPO isolated from low affinity binder patient to Ki for [3H]PK11195 from human brain TSPO isolated from high affinity binder patient

T1 sequence (P30536 whole entry): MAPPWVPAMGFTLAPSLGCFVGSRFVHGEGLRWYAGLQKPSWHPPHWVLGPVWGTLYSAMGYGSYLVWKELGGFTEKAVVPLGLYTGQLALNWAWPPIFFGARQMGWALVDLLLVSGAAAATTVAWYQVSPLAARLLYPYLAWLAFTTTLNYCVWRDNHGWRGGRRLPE

| Structure (SMILES) | Ratio Ki (Homo sapiens) | Ki (Translocator protein [1]) | IC50 (HEK-293T [2]) | IC50 (HEK-293T [3]) | IC50 (HEK-293T [4]) | IC50 (HEK-293T [5]) | Ratio IC50 [6] | Ratio IC50 [7] | Ratio Ki (Translocator protein [8]) |
| --- | --- | --- | --- | --- | --- | --- | --- | --- | --- |
| CCN(CC)C(=O)Cn1c2ccccc2c2cc(-c3ccc(OC)cc3)ccc21 | 3.2 | 28.9 nM |  |  |  |  |  |  |  |
| CCN(CC)C(=O)Cc1c(-c2ccc(OC)cc2)nn2c(C)cc(C)nc12 |  |  | > 100 µM | > 100 µM | > 100 µM | > 100 µM |  |  |  |
| CCN(CC)C(=O)Cn1c2ccccc2c2cc(-c3ccccc3OC)ccc21 | 5.4 | 25.4 nM |  |  |  |  |  |  |  |
| CCC(C)N(C)C(=O)c1cc2ccccc2c(-c2ccccc2Cl)n1 (centres undefined) [PK-11195] |  |  | 69.2 µM | > 100 µM | 67.4 µM | > 100 µM |  |  |  |
| CCN(CC)C(=O)Cn1c2ccccc2c2cc(Br)ccc21 | 5.1 | 31.5 nM |  |  |  |  |  |  |  |
| CCN(CC)C(=O)Cn1c2ccccc2c2ccccc21 | 5.9 | 30.1 nM |  |  |  |  |  |  |  |
| CCN(CC)C(=O)Cn1c2ccccc2c2cc(-c3ccccc3)ccc21 | 5.1 | 31.6 nM | 22.9 µM | 47.1 µM | 23.7 µM | 50.5 µM | 1 | 0.9 |  |
| CCN(Cc1ccccc1)C(=O)Cn1c(=O)n(C)c2cnc(-c3ccccc3)nc21 | 4.9 | 6.4 nM | 26.2 µM | > 100 µM | 29.5 µM | > 100 µM | 0.9 |  | 12.6 |
| CCN(Cc1ccccc1)C(=O)Cn1c2ccccc2c2ccccc21 | 5 | 91.6 nM | > 100 µM | > 100 µM | > 100 µM | > 100 µM |  |  |  |
| CCN(Cc1ccccc1)C(=O)Cn1c2ccccc2c2cc(Br)ccc21 |  | 54.3 nM |  |  |  |  |  |  |  |
